The conditions of data set [1]: Measured at pH 8; ref Palos Pacheco et al. [25]; cited from earlier work.
The test system of data set [2] is H1299, a human lung cell line. Put plainly: xCELLigence Real-Time Cell Analysis. The conditions noted are these: read-out: xCELLigence IC50 72 h; H1299, 72 h, n=3, mean ± SD. The class given is cell-based.
In the next data set the test system is Aliivibrio fischeri. Description: Microtox acute toxicity assay. The class given is cell-based. As to conditions: n=3, mean ± SD. The method in brief:
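Aliivibrio fischeri bioluminescence assay, run in triplicate. A 2 mM stock was osmotically adjusted and then 1:1 serially diluted in Microtox diluent to 9 concentrations (3.5–889 μM). Diluent alone served as the toxicant-free control. Light output was read before mixing with bacteria and again at 5, 15 and 30 min. EC50 is the concentration halving bioluminescence relative to the control at each time point.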

The subject of data set [3] is H1299, a human lung cell line. Description: MTS cytotoxicity assay. The class given is cell-based. As to conditions: read-out: MTS IC50 72 h; H1299, 72 h, mean ± SD, n = 2–7.
Data set [4] has as its system Zebrafish (Danio rerio) embryos. Description: Zebrafish embryo developmental toxicity assay. It counts as in vivo. The conditions noted are these: for Zebrafish mortality: 120 hpf. Summed up:
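Embryos with intact chorions were exposed from 6 to 120 hpf in embryo medium to 0.064–640 μM test compound. All wells contained 0.64% DMSO, and there were 32 embryos per concentration and control. Plates were kept at 28 °C in the dark. At 24 hpf, mortality, developmental delay, spontaneous movement and notochord were scored. At 120 hpf, mortality, edemas, morphological abnormalities, circulation, swim bladder and touch response were scored.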

For data set [5] the following is noted: laboratory settings; cited from earlier work.
[6] abbreviates: read-out: Microtox EC50 5 min, 5 min exposure.
Setting [7] is: read-out: Microtox EC50 15 min, 15 min exposure.
[8] abbreviates: read-out: Microtox EC50 30 min, 30 min exposure.

Where two headings read alike, the source gives them in different places.

These results are taken from article PMC6289288 (Journal of hazardous materials, 2018).

For the molecule `CCCCCCCC(CC(=O)O)OC(=O)CC(CCCCCCC)O[C@@H]1O[C@@H](C)[C@H](O)[C@@H](O)[C@H]1O` (stereo partly drawn) [Rha-C10-C10 (R,R), rhamnosyl-β-hydroxydecanoyl-β-hydroxydecanoate], in data set [1], the Area is reported as 119 ± 10 Å^2 molecule^−1. In data set [1], the CMC was 270 ± 77 µM. Moreover, the “Minimum Surface Tension” value in data set [1] is recorded as 28.1 ± 0.2 mN m^−1. Moreover, the IC50 turned out to be 122 ± 9.1 µM in data set [2] and 129.7 ± 1.1 µM in data set [3]. Moreover, the figures for the EC50 with Aliivibrio fischeri (setting [6]), in the data set on Aliivibrio fischeri (setting [7]) and with Aliivibrio fischeri (setting [8]) were 78.7 ± 4 µM, 53.8 ± 3.3 µM and 47.3 ± 1.2 µM, respectively. In data set [4] (640 μM, n = 32, exposure from 6 to 120 hpf), the Zebrafish mortality entry is given as “not associated with mortality”. Moreover, the “Developmental effects (22 developmental endpoints)” value in data set [4] (0.064–640 μM, 24 and 120 hpf) is recorded as “no developmental effects”.

For the molecule `CCCCCCCC(CC(=O)O)OC(=O)CC(CCCCCCC)O[C@@H]1O[C@@H](C)[C@H](O)[C@@H](O)[C@H]1O` (stereo partly drawn) [Rha-C10-C10 (S,R), rhamnosyl-β-hydroxydecanoyl-β-hydroxydecanoate], in data set [1], the Area was 105 ± 4 Å^2 molecule^−1. Besides, the CMC in data set [1] was 180 ± 24 µM. In addition, in data set [1], the “Minimum Surface Tension” value is recorded as 28.5 ± 0.2 mN m^−1. The values for the IC50 in data set [2] and in data set [3] were 111 ± 6.2 µM and 103 ± 31.9 µM, respectively. In addition, the EC50 with Aliivibrio fischeri (setting [6]) was found to be 61.9 ± 4.7 µM; with Aliivibrio fischeri (setting [7]), 39.6 ± 2.9 µM; with Aliivibrio fischeri (setting [8]), 36.6 ± 2.9 µM.

As for `CCCCCCCC(CC(=O)O)OC(=O)CC(CCCCCCC)O[C@@H]1O[C@@H](C)[C@H](O)[C@@H](O)[C@H]1O` (stereo partly drawn) [Rha-C10-C10 (S,S), rhamnosyl-β-hydroxydecanoyl-β-hydroxydecanoate], the Area in data set [1] is given as 94 ± 8 Å^2 molecule^−1. Also, the CMC in data set [1] was 201 ± 51 µM. For the same molecule, the “Minimum Surface Tension” value in data set [1] is 29.5 ± 0.2 mN m^−1. For the same molecule, the IC50 in data set [2] is 108 ± 5.3 µM; in data set [3] it was 125 ± 18.6 µM. Further, the values for the EC50 in the data set with Aliivibrio fischeri (setting [6]), in the data set on Aliivibrio fischeri (setting [7]) and in the data set on Aliivibrio fischeri (setting [8]) were 64.3 ± 8.5 µM, 42.6 ± 4.4 µM and 38.8 ± 3.7 µM, respectively. Besides, the Zebrafish mortality in data set [4] (6.4 μM, n = 32) is reported as 19%.

Turning to `CCCCC(CC)COC(=O)CC(C(=O)OCC(CC)CCCC)S(=O)(=O)O` (stereo not shown) [bis-(2-ethylhexyl) sulfosuccinate (DOSS), bis-(2-ethylhexyl) sulfosuccinate], the Biodegradability entry in data set [5] was “biodegradable”.
